# In ChEMBL document CHEMBL4138072, “Identification of mitoxantrone as a new inhibitor of ROS1 fusion protein in non-small cell lung cancer cells” (Medchemcomm, 2017):
# Active and inactive are the calls of the source. No cut-off for these calls is given here.
# Key:
# HCC78 [1] = test: Induction of apoptosis in human HCC78 cells assessed as necrotic cells level at 2.5 uM incubated fro 48 hrs by Annexin-V FITC and propidium iodide staining based flow cytometry (reference value: 0.06%); assay type: functional
# HCC78 [2] = test: Induction of apoptosis in human HCC78 cells assessed as viable cells level at 2.5 uM incubated fro 48 hrs by Annexin-V FITC and propidium iodide staining based flow cytometry (reference value: 80.8%); assay type: functional
# [3] = molecular target: T1, Proto-oncogene tyrosine-protein kinase ROS (Homo sapiens, UniProt P08922); settings: HCC78, 2.5 uM
# T1 sequence (P08922 whole entry): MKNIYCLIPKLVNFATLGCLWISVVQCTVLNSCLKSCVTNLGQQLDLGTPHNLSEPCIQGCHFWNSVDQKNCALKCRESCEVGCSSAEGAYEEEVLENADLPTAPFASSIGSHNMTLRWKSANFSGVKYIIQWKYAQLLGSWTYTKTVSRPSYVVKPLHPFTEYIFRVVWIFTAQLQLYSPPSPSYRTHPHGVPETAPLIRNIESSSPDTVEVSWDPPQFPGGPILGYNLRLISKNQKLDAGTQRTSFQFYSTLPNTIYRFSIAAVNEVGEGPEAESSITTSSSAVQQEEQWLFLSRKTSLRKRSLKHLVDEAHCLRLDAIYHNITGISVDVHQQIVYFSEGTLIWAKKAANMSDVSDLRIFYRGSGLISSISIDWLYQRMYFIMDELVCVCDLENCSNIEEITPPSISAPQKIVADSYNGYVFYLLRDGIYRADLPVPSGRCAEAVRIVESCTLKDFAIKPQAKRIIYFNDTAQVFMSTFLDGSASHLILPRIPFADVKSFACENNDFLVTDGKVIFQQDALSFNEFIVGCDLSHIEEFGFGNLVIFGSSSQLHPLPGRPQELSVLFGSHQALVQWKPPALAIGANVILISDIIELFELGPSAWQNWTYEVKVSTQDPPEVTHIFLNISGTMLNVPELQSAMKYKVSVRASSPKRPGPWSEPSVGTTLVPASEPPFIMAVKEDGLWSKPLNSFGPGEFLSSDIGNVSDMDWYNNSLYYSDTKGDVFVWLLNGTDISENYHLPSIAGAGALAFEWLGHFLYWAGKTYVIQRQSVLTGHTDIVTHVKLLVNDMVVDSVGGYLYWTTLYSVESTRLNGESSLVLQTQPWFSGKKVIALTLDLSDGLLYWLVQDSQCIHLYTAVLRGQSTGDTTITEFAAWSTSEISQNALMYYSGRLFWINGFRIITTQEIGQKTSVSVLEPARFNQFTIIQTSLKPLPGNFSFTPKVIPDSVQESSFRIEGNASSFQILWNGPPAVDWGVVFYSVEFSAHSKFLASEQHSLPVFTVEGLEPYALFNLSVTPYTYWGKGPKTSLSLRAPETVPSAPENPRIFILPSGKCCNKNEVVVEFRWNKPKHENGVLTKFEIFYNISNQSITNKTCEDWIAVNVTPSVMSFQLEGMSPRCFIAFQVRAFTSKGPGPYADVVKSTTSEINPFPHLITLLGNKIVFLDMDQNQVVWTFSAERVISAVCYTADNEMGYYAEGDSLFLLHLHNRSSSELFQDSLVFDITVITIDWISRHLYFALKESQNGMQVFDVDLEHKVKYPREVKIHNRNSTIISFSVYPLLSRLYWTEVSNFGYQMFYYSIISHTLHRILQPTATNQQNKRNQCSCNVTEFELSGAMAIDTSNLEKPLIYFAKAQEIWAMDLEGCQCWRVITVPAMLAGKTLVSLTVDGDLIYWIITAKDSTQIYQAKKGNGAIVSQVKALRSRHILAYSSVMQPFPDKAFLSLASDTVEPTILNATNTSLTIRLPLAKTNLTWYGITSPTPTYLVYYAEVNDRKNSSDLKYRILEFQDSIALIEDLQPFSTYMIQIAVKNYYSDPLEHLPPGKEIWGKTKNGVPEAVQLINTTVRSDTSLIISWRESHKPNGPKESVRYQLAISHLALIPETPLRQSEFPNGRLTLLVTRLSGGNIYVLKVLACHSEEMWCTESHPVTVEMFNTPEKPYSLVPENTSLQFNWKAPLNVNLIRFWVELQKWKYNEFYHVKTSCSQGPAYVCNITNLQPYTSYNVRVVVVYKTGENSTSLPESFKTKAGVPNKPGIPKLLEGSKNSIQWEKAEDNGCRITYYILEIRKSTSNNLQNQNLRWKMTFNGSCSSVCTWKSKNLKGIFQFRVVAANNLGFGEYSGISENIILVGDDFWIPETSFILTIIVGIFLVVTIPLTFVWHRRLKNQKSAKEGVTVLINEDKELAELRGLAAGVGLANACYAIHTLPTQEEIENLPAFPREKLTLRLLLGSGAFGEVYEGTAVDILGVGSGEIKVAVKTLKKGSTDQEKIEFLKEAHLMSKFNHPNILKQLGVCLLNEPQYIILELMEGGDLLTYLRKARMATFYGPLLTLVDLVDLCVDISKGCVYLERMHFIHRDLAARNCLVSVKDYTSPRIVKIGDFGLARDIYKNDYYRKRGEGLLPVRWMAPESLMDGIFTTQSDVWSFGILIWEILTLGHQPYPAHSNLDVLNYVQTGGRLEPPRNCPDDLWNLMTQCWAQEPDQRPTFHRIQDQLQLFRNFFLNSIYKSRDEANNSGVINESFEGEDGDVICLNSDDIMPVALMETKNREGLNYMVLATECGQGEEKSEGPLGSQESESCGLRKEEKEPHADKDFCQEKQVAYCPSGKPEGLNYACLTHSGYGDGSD
# [4] = molecular target: T1, Proto-oncogene tyrosine-protein kinase ROS; settings: HCC78, 2.5 uM; remark: listed apart in the source
# HCC78 [5] = test: Induction of apoptosis in human HCC78 cells assessed as early apoptotic cells level at 2.5 uM incubated fro 48 hrs by Annexin-V FITC and propidium iodide staining based flow cytometry (reference value: 6.33%); assay type: functional
# HCC78 [6] = test: Induction of apoptosis in human HCC78 cells assessed as late apoptotic cells level at 2.5 uM incubated fro 48 hrs by Annexin-V FITC and propidium iodide staining based flow cytometry (reference value: 13.8%); assay type: functional
# [7] = molecular target: T1, Proto-oncogene tyrosine-protein kinase ROS; settings: HCC78, 2.5 uM; remark: listed apart in the source
# [8] = molecular target: T1, Proto-oncogene tyrosine-protein kinase ROS; settings: HCC78, 2.5 uM; remark: listed apart in the source
# HCC78 [9] = test: Induction of apoptosis in human HCC78 cells assessed as late apoptotic cells level at 20 nM incubated fro 48 hrs by Annexin-V FITC and propidium iodide staining based flow cytometry (reference value: 13.8%); assay type: functional
# HCC78 [10] = test: Induction of apoptosis in human HCC78 cells incubated fro 48 hrs by Annexin-V FITC and propidium iodide staining based flow cytometry; assay type: functional, cell-based
# HCC78 [11] = test: Induction of apoptosis in human HCC78 cells assessed as viable cells level at 20 nM incubated fro 48 hrs by Annexin-V FITC and propidium iodide staining based flow cytometry (reference value: 80.8%); assay type: functional
# HCC78 [12] = test: Induction of apoptosis in human HCC78 cells assessed as early apoptotic cells level at 5 nM incubated fro 48 hrs by Annexin-V FITC and propidium iodide staining based flow cytometry (reference value: 6.33%); assay type: functional
# HCC78 [13] = test: Cytotoxicity in human HCC78 cells assessed as reduction in cell viability incubated for 72 hrs by MTT assay; assay type: functional, cell-based; settings: HCC78, 72 h
# In short: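 3000 cells per well, allowed to adhere overnight, then exposed to DMSO or a concentration series for 72 h. MTT (5 mg/ml stock) added for a further 4 h, and crystals dissolved in 10% SDS/0.1 mM HCl. A570 read. Viability expressed relative to untreated controls from at least 3 independent experiments. HCC78 cells were grown in RPMI-1640 with 10% FBS and penicillin/streptomycin at 37 °C under 5% CO2.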
# HCC78 [14] = test: Induction of apoptosis in human HCC78 cells assessed as necrotic cells level at 10 nM incubated fro 48 hrs by Annexin-V FITC and propidium iodide staining based flow cytometry (reference value: 0.06%); assay type: functional
# CCD 19Lu = test: Cytotoxicity in human CCD-19Lu cells assessed as reduction in cell viability incubated for 72 hrs by MTT assay; assay type: cell-based
# [15] = molecular target: T1, Proto-oncogene tyrosine-protein kinase ROS; test: Inhibition of ROS1 in human HCC78 cells assessed as reduction in STAT3 phosphorylation incubated for 48 hrs by Western blot method; assay type: cell-based
# In short: (§1)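 HCC78 cells plated overnight in 6-well plates, treated for 48 h, then lysed in RIPA buffer with protease/phosphatase inhibitors. Equal protein loaded for SDS-PAGE and transferred to nitrocellulose. Blocked in 5% milk/TBST, probed overnight at 4 °C for p-ROS1, ROS1, p-STAT3, STAT3, p-AKT, AKT, p-ERK, ERK and GAPDH, and detected with fluorescent secondary antibodies on an infrared scanner.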
# HCC78 [16] = test: Induction of apoptosis in human HCC78 cells assessed as necrotic cells level at 20 nM incubated fro 48 hrs by Annexin-V FITC and propidium iodide staining based flow cytometry (reference value: 0.06%); assay type: functional
# HCC78 [17] = test: Induction of apoptosis in human HCC78 cells assessed as late apoptotic cells level at 10 nM incubated fro 48 hrs by Annexin-V FITC and propidium iodide staining based flow cytometry (reference value: 13.8%); assay type: functional
# [18] = molecular target: T1, Proto-oncogene tyrosine-protein kinase ROS; test: Inhibition of ROS1 phosphorylation in human HCC78 cells incubated for 48 hrs by Western blot method; assay type: cell-based; in short: as §1
# [19] = molecular target: T1, Proto-oncogene tyrosine-protein kinase ROS; test: Inhibition of ROS1 in human HCC78 cells assessed as reduction in AKT phosphorylation incubated for 48 hrs by Western blot method; assay type: cell-based; in short: as §1
# HCC78 [20] = test: Induction of apoptosis in human HCC78 cells assessed as late apoptotic cells level at 5 nM incubated fro 48 hrs by Annexin-V FITC and propidium iodide staining based flow cytometry (reference value: 13.8%); assay type: functional
# HCC78 [21] = test: Induction of apoptosis in human HCC78 cells assessed as necrotic cells level at 5 nM incubated fro 48 hrs by Annexin-V FITC and propidium iodide staining based flow cytometry (reference value: 0.06%); assay type: functional
# [22] = molecular target: T1, Proto-oncogene tyrosine-protein kinase ROS; test: Inhibition of ROS1 (unknown origin) using poly (Glu,Tyr)4:1 substrate and ATP incubated for 60 mins by ELISA
# In short: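 Purified recombinant ROS1 on poly(Glu,Tyr)4:1-coated wells (20 μg/ml coating). Reaction run in HEPES pH 7.4 buffer with MgCl2, MnCl2, Na3VO4 and DTT, with 10 μmol/l ATP solution and compound in 1% DMSO, 60 min at 37 °C. Phosphotyrosine detected by PY99 antibody, then HRP anti-mouse IgG and o-phenylenediamine, read at A490. Inhibition calculated as % of DMSO control. IC50 derived from curves in two experiments.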
# [23] = molecular target: T1, Proto-oncogene tyrosine-protein kinase ROS; test: Inhibition of ROS1 in human HCC78 cells assessed as reduction in ERK phosphorylation incubated for 48 hrs by Western blot method; assay type: cell-based; in short: as §1
# HCC78 [24] = test: Induction of apoptosis in human HCC78 cells assessed as viable cells level at 10 nM incubated fro 48 hrs by Annexin-V FITC and propidium iodide staining based flow cytometry (reference value: 80.8%); assay type: functional
# HCC78 [25] = test: Induction of apoptosis in human HCC78 cells assessed as early apoptotic cells level at 10 nM incubated fro 48 hrs by Annexin-V FITC and propidium iodide staining based flow cytometry (reference value: 6.33%); assay type: functional
# HCC78 [26] = test: Induction of apoptosis in human HCC78 cells assessed as viable cells level at 5 nM incubated fro 48 hrs by Annexin-V FITC and propidium iodide staining based flow cytometry (reference value: 80.8%); assay type: functional
# HCC78 [27] = test: Induction of apoptosis in human HCC78 cells assessed as early apoptotic cells level at 20 nM incubated fro 48 hrs by Annexin-V FITC and propidium iodide staining based flow cytometry (reference value: 6.33%); assay type: functional
structure (smiles),measurement,setting,value
C[C@@H](Oc1cc(-c2cnn(C3CCNCC3)c2)cnc1N)c1c(Cl)ccc(F)c1Cl [CRIZOTINIB],Activity,HCC78 [1],0.662%
same,Activity,HCC78 [2],45.9%
same,inhibition,[3],Active
same,inhibition,[4],Active
same,Activity,HCC78 [5],27.3%
same,Activity,HCC78 [6],27.2%
same,inhibition,[7],Active
same,inhibition,[8],Active
O=C1c2c(O)ccc(O)c2C(=O)c2c(NCCNCCO)ccc(NCCNCCO)c21 [MITOXANTRONE],Activity,HCC78 [9],17.2%
same,Activity,HCC78 [10],Dose-dependent effect
same,Activity,HCC78 [11],63.8%
same,Activity,HCC78 [12],16.4%
same,IC50,HCC78 [13],13.8 nM
same,Activity,HCC78 [14],0.076%
same,IC50,CCD 19Lu,> 160 nM
same,inhibition,[15],Dose-dependent effect
same,Activity,HCC78 [16],0.048%
same,Activity,HCC78 [17],18.7%
same,inhibition,[18],Dose-dependent effect
same,inhibition,[19],Dose-dependent effect
same,Activity,HCC78 [20],16.9%
same,Activity,HCC78 [21],0.089%
same,IC50,[22],3000 nM
same,inhibition,[23],Dose-dependent effect
same,Activity,HCC78 [24],66.7%
same,Activity,HCC78 [25],18.6%
same,Activity,HCC78 [26],66.6%
same,Activity,HCC78 [27],19.7%
